The results in this text go back to ChEMBL document CHEMBL4118021, “Studies of TAK1-centered polypharmacology with novel covalent TAK1 inhibitors” (Bioorg Med Chem, 2017).

For test [1], the target named is T1, Calcium/calmodulin-dependent protein kinase type IV (Homo sapiens) (UniProt Q16566).
T1 sequence (whole entry): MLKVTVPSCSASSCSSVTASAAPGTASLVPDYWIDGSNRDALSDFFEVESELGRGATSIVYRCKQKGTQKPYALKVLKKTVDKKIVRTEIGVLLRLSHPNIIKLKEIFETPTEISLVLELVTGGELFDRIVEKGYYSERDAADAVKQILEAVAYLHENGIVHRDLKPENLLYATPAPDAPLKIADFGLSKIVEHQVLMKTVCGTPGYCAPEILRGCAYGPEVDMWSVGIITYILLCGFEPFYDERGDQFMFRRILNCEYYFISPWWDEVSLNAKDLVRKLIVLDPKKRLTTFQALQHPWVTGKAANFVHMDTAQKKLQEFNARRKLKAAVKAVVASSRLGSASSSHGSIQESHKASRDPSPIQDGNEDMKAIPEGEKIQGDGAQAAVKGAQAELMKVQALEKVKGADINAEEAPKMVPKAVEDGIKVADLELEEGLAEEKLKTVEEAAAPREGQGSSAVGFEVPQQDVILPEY
Kind of test: Inhibition of CaMK4 in human SKCO1 cells at 1 uM after 4 hrs using biotin labeled DLKPENLLYATPAPDAPLK probe by mass-spectrometric analysis relative to control. The class given is cell-based.

Test [2] addresses Tyrosine-protein kinase Fes/Fps (Homo sapiens) (UniProt P07332). In words: Inhibition of FES in human SKCO1 cells at 1 uM after 4 hrs using biotin labeled LRADNTLVAVKSCR probe by mass-spectrometric analysis relative to control. The class given is cell-based.
Test [3] addresses Fibroblast growth factor receptor 1 (Homo sapiens) (UniProt P11362). Kind of test: Inhibition of FGFR1 in human SKCO1 cells at 1 uM after 4 hrs using biotin labeled VAVKMLK probe by mass-spectrometric analysis relative to control. Type of test: cell-based. To be noted: pooled result: one value given for 4 cell lines, strains, targets or settings.
Test [4] deals with T2, Serine/threonine-protein kinase LATS2 (Homo sapiens) (UniProt Q9NRM7).
T2 sequence (whole entry): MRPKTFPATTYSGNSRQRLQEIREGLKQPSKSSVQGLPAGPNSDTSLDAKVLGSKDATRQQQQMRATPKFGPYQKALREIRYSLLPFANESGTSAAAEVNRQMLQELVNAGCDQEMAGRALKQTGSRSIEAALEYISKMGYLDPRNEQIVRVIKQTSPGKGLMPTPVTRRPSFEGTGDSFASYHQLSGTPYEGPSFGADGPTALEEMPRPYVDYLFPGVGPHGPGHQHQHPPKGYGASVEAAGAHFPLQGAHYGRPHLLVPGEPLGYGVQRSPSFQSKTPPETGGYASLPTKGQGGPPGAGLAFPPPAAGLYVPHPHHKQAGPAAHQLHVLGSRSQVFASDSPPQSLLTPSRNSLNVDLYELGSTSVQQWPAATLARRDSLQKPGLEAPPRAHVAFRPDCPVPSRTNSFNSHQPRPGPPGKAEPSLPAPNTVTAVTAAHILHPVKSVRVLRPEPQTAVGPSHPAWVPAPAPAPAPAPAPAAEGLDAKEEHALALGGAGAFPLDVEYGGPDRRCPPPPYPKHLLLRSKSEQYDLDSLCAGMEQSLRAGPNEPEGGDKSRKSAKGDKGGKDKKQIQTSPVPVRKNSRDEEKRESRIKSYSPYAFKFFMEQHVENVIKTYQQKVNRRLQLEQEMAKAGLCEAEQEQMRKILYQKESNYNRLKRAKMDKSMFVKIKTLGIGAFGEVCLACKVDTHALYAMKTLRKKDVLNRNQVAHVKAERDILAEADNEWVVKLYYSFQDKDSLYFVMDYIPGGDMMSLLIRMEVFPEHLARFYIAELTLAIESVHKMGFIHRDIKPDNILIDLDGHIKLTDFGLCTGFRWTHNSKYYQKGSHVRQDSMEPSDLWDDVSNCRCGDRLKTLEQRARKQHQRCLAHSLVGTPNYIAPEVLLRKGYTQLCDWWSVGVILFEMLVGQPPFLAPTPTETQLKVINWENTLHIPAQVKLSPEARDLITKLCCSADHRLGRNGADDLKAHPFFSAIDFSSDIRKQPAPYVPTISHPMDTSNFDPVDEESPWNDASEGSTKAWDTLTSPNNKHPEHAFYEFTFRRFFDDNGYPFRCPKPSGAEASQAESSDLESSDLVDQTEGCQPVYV
Kind of test: Inhibition of LATS2 in human SKCO1 cells at 1 uM after 4 hrs using biotin labeled DIKPDNILIDLDGHIK probe by mass-spectrometric analysis relative to control. Type of test: cell-based.

The target in test [5] is Serine/threonine-protein kinase 10 (Homo sapiens) (UniProt O94804). Kind of test: Inhibition of LOK in human SKCO1 cells at 1 uM after 4 hrs using biotin labeled DLKAGNVLMTLEGDIR probe by mass-spectrometric analysis relative to control. Type of test: cell-based.
Sequence of Serine/threonine-protein kinase 10 (Homo sapiens) (O94804 whole entry, looked up): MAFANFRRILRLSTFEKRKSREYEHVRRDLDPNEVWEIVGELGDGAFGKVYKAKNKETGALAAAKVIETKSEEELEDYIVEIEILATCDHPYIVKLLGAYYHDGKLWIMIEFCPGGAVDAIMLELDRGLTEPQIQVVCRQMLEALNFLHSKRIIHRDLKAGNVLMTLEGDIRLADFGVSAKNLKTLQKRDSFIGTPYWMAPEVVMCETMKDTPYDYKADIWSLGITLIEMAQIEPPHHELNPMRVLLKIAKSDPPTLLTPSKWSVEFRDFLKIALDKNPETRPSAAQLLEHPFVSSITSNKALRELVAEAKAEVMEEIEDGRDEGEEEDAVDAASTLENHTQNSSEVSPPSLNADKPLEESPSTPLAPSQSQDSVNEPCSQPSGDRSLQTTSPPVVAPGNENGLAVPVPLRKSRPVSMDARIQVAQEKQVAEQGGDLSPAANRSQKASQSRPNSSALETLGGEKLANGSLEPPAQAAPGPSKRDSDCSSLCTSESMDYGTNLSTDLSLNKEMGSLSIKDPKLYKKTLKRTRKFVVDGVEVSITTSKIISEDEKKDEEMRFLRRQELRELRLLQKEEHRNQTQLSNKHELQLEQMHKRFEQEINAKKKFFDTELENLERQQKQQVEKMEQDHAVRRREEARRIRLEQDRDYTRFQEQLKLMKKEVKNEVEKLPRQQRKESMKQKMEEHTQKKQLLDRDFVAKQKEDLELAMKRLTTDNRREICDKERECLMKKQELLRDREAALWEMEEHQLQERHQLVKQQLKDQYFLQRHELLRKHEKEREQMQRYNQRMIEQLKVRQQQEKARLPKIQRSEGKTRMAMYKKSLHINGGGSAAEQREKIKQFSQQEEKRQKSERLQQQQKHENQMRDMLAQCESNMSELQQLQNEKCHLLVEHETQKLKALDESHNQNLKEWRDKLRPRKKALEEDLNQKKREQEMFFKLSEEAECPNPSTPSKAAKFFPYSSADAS
Test [6] has as its target Serine/threonine-protein kinase PAK 2 (Homo sapiens) (UniProt Q13177). Kind of test: Inhibition of PAK2 in human SKCO1 cells at 1 uM after 4 hrs using biotin labeled IGQGASGTVFTATDVALGQEVAIKQINLQK probe by mass-spectrometric analysis relative to control. Type of test: cell-based. The method, boiled down:
(§1)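 Live SK-CO-1 cells exposed to compound at 1 μM or DMSO for 4 h (KiNativ). Lysates then labeled with lysine-reactive ATP/ADP-biotin probe, and probe-labeled kinase peptides quantified by mass spectrometry. Percent inhibition of probe-dependent recovery calculated relative to DMSO-treated cells.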

Test [7] has as its target Cyclin-dependent kinase 18 (Homo sapiens) (UniProt Q07002). In words: Inhibition of PCTAIRE3 in human SKCO1 cells at 1 uM after 4 hrs using biotin labeled SKLTENLVALKEIR probe by mass-spectrometric analysis relative to control. Type of test: cell-based. The method, boiled down:
as §1

The target in test [8] is T3, Mitogen-activated protein kinase kinase kinase 7 (Homo sapiens) (UniProt O43318).
T3 sequence (whole entry): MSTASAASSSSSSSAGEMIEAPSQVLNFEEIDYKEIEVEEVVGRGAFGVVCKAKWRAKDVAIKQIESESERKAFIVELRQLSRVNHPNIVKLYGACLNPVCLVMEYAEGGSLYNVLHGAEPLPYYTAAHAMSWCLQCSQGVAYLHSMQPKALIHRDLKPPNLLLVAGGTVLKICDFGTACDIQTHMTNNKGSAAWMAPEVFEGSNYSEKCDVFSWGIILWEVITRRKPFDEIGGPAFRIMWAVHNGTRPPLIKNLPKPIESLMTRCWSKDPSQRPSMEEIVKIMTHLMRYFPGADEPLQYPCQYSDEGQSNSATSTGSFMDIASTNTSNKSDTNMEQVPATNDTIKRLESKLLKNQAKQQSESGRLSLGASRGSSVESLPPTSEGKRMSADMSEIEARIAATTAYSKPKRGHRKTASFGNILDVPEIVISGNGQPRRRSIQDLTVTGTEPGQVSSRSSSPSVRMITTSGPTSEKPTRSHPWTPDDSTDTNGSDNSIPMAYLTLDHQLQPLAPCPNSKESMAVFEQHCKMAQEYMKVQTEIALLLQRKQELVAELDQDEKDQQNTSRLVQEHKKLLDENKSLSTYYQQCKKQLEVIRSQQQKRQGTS
To be noted: 1 uM.

Sequence of Serine/threonine-protein kinase PAK 2 (Homo sapiens) (Q13177 whole entry): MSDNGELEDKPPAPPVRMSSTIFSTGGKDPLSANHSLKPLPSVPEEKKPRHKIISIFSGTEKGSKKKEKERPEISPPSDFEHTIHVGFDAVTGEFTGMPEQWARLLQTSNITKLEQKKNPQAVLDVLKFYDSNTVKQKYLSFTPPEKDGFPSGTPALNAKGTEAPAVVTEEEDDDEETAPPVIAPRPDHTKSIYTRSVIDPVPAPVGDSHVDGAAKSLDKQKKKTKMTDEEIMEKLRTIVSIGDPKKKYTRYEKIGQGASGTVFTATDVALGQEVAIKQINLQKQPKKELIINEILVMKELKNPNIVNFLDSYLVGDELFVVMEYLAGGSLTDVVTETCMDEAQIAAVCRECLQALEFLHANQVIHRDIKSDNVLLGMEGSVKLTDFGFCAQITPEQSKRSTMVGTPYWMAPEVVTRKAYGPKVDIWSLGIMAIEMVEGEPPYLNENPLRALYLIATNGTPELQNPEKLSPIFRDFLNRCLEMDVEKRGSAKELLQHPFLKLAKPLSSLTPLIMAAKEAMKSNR
Sequence of Tyrosine-protein kinase Fes/Fps (Homo sapiens) (P07332 whole entry): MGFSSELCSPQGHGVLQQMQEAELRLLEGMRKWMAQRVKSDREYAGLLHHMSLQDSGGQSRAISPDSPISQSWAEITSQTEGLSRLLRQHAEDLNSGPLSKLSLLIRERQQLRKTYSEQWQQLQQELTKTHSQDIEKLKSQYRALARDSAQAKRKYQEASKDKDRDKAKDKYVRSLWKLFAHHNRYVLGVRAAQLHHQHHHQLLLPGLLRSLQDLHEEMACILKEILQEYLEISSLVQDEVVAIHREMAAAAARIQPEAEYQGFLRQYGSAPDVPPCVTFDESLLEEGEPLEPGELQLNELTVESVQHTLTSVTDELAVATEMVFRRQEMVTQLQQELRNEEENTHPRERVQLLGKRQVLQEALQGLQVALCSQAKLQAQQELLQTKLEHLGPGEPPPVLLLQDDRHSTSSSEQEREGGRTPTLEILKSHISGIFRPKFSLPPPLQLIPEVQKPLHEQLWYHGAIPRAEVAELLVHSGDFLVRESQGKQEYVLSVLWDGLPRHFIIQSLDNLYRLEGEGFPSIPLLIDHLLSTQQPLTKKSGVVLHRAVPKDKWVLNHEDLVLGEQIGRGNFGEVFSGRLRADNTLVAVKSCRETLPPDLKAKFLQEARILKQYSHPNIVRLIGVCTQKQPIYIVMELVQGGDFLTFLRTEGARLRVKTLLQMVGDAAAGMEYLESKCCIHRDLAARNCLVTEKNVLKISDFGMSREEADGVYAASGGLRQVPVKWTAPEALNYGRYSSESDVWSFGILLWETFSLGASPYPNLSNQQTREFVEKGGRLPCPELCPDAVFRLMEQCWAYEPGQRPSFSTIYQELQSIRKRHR
Sequence of Fibroblast growth factor receptor 1 (Homo sapiens) (P11362 22-822 limits assumed): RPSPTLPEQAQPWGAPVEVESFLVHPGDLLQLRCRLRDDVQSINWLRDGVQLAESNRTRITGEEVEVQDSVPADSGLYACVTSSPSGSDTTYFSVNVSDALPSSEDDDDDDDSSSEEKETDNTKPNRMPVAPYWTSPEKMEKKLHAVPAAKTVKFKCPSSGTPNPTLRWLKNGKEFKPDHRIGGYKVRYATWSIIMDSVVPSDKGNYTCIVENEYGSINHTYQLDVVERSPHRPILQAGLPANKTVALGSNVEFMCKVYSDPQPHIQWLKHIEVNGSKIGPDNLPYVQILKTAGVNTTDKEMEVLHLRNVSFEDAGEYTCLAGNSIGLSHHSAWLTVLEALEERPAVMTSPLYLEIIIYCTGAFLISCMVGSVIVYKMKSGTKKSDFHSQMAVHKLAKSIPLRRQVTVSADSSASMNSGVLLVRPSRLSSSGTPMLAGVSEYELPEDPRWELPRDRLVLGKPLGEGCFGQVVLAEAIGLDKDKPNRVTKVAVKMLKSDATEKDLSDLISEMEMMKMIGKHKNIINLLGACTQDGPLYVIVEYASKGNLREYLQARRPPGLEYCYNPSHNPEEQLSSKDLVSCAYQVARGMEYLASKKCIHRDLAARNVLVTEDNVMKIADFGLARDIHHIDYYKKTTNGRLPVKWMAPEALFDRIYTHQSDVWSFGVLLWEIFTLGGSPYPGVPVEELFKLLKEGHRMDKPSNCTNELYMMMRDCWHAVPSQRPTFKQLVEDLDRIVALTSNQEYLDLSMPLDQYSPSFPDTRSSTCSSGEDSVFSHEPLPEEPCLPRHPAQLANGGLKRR
Sequence of Cyclin-dependent kinase 18 (Homo sapiens) (Q07002 whole entry): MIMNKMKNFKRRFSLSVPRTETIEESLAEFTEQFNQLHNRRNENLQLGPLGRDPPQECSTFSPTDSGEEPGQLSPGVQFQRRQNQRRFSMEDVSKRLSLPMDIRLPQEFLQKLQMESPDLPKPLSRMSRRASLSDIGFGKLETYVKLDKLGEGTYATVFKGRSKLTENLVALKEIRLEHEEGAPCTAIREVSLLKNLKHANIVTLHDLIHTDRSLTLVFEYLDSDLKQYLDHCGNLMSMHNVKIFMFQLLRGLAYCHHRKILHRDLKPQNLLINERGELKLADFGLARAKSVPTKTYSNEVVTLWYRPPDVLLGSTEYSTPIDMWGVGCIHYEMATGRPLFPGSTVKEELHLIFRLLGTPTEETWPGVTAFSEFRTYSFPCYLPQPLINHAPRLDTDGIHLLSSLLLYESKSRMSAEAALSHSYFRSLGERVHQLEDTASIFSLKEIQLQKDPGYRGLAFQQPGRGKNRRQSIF

As to `C=CC(=O)Nc1ccccc1Nc1nc(Nc2ccc(N3CCN(C)CC3)cc2)ncc1Cl`, the inhibition (as a rule, the change of the read-out against control, counted positive when it falls) is -2.6% in test [1]; 77.3% in test [2]; 33.7% in test [3]; 40.7% in test [4]; 40.4% in test [5]; -8.6% in test [6]. The inhibition in test [7] was 3.7%; in test [8], 90.3%.

Take `COc1cc(O)c2c(c1)/C=C/C[C@H](O)[C@H](O)C(=O)/C=C\C[C@H](C)OC2=O`: the inhibition is 30.6% in test [1]; 67.7% in test [2]; 18.4% in test [3]; -0.3% in test [4]; 21.4% in test [5]; -3.9% in test [6]. Further, the inhibition in test [7] worked out at 21.2%; in test [8] it was 90%.

On to `C=CC(=O)Nc1ccccc1Oc1nc(Nc2cnn(CCOC)c2)ncc1Cl`, for which the inhibition is -7.4% in test [1]; 13.6% in test [2]; 7.6% in test [3]; 6.7% in test [4]; 11.6% in test [5]; 3% in test [6]. Besides, the inhibition in test [7] was 21.9%; in test [8], 31.2%.
